# Data: paper PMC4394037 (Journal of molecular biology, 2014)
# Biological target: Bcl-xL (Homo sapiens, UniProt Q07817)
# Type: binding
# Settings: global SORTCERY ranks re-indexed from 1 to 19 for the 19 chosen sequences
# How it was run: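 Incubated with Myc-tagged Bcl-xL in 50 mM Tris, 100 mM NaCl, pH 8.0, 1 mg/ml BSA for 2 h at room temperature. Stained with anti-HA/anti-Myc, then APC/PE secondaries, at 4 °C. Sorted into 12 gates and deep-sequenced (Phred >0.95). Global ranking optimised by Monte Carlo, with bootstrap uncertainty.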
# Bcl-xL, sequence (Q07817 whole entry): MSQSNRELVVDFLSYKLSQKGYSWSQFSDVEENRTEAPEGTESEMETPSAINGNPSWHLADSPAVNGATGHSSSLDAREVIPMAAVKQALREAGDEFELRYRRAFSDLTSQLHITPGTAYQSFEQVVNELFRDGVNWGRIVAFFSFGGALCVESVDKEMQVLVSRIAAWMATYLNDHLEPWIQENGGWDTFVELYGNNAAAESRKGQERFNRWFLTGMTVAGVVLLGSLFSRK
row,Sequence,reindexed ranking
1,AAQELRRYGDEY,8
2,IGAQFGRFADDF,5
3,IGAQLRRMADDV,7
4,VAQELRRYGDEY,4
5,VGAQLRRIADDV,1
6,YAQEIGRNGDEF,16
7,YAQELQRYGDET,13
8,YGAQLDRYAQDF,10

# Next, values leading:
row,reindexed ranking,Sequence
1,12,AGAQLHRFADDY
2,14,FGAQLGRVASDF
3,6,FGAQLNRIAEDF
4,9,VAQELRRIGDEV
5,17,VGAQFHRFANDF
